According to ChEMBL document CHEMBL3864185, “Identification of N-(2-Phenoxyethyl)imidazo[1,2-a]pyridine-3-carboxamides as New Antituberculosis Agents” (ACS Med Chem Lett, 2016):
In brackets after ≈: the same amount, converted by molar mass.

Assays:
[1] = system: Mycobacterium tuberculosis; experiment: Antimycobacterial activity against isoniazid/rifampicin-resistant Mycobacterium tuberculosis isolate 11168 after 7 days by microplate alamar blue assay; type: functional; details: isolate 11168, 168 h
Summary of the method: (§1)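 Microplate Alamar Blue Assay against clinical MDR M. tuberculosis isolates 11168 and 9160, both resistant to isoniazid and rifampicin. Read-out was fluorescence. MIC was the lowest concentration that reduced fluorescence by >90% versus the mean of replicate bacterium-only controls.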

[2] = system: Mycobacterium tuberculosis; experiment: Antimycobacterial activity against isoniazid/rifampicin-resistant Mycobacterium tuberculosis isolate 9160 after 7 days by microplate alamar blue assay; type: functional; details: isolate 9160, 168 h; summary of the method: as §1

For `Cc1ccc2nc(C)c(C(=O)NCCOc3ccc(Cl)cc3)n2c1`, the MIC [1] was 0.025 µg/mL (≈ 0.0727 µM) and the MIC [2] was 0.028 µg/mL (≈ 0.0814 µM).

`Cc1cccc(OCCNC(=O)c2c(C)nc3ccc(C)cn23)c1` was tested, and the MIC [1] was 0.026 µg/mL (≈ 0.0804 µM) and the MIC [2] was 0.033 µg/mL (≈ 0.102 µM).

`Cc1ccc2nc(C)c(C(=O)NCCOc3ccc(Br)cc3)n2c1` gave an MIC [1] of 0.036 µg/mL (≈ 0.0927 µM) and an MIC [2] of 0.051 µg/mL (≈ 0.131 µM).

In the case of `COc1cccc(OCCNC(=O)c2c(C)nc3ccc(C)cn23)c1`, the MIC [1] is reported as 0.029 µg/mL (≈ 0.0854 µM) and the MIC [2] is reported as 0.035 µg/mL (≈ 0.103 µM).

`Cc1ccc2nc(C)c(C(=O)NCCOc3ccccc3C)n2c1` gave an MIC [1] of 0.036 µg/mL (≈ 0.111 µM) and an MIC [2] of 0.05 µg/mL (≈ 0.155 µM).

For `COc1ccc(OCCNC(=O)c2c(C)nc3ccc(C)cn23)cc1`, the MIC [1] was 0.026 µg/mL (≈ 0.0766 µM) and the MIC [2] was 0.034 µg/mL (≈ 0.1 µM).

`Cc1ccc2nc(C)c(C(=O)NCCOc3ccccc3)n2c1` gave an MIC [1] of 0.03 µg/mL (≈ 0.097 µM) and an MIC [2] of 0.047 µg/mL (≈ 0.152 µM).

In the case of `NNC(=O)c1ccncc1` [ISONIAZID], the MIC [1] is reported as > 40 µg/mL and the MIC [2] is reported as > 40 µg/mL.

Work on `CO[C@H]1/C=C/O[C@@]2(C)Oc3c(C)c(O)c4c(O)c(c(/C=N/N5CCN(C)CC5)c(O)c4c3C2=O)NC(=O)/C(C)=C\C=C\[C@H](C)[C@H](O)[C@@H](C)[C@@H](O)[C@@H](C)[C@H](OC(C)=O)[C@@H]1C` [RIFAMPIN] yielded an MIC [1] of 36.9 µg/mL (≈ 44.8 µM) and an MIC [2] of 38.6 µg/mL (≈ 47 µM).
